Data: ChEMBL document CHEMBL1152771, “Identification of Shc Src homology 2 domain-binding peptoid-peptide hybrids” (J Med Chem, 2009)
Activity calls are given as the source filed them. The rule behind the calls is not given here. Where a SMILES comes first, the peptide text is derived from it.

Tests used:
[1] = molecular target: T1, SHC-transforming protein 1 (Homo sapiens) (UniProt P29353); test: (§1) Binding affinity to Shc Src homology 2 domain by fluorescence anisotropy
T1 sequence (whole entry): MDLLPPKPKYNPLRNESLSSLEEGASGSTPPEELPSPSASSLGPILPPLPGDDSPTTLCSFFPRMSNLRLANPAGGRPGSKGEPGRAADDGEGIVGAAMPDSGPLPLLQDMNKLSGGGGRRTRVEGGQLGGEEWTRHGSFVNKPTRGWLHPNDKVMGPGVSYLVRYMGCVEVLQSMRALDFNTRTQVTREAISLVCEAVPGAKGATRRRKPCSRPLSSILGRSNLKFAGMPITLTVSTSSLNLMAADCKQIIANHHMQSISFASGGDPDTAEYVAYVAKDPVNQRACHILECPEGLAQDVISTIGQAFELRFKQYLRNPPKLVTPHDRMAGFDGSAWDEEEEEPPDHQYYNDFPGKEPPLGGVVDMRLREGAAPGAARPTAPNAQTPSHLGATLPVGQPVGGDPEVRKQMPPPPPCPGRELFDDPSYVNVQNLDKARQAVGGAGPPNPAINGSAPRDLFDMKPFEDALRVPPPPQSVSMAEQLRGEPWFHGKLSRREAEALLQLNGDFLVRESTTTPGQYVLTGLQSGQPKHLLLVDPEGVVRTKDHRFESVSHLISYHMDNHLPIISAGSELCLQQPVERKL
Procedure, shortened: (§2)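 Direct binding: 5 nM N-terminal fluorescein-labelled peptide in 10 mM HEPES, 150 mM NaCl pH 7.5 with 10% (v/v) DMSO; Shc SH2 protein serially diluted from 100 μM. Excitation 485 nm, parallel and perpendicular emission at 535 nm. Kd from fitting anisotropy versus protein concentration to a single-site binding model.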

[2] = molecular target: T1, SHC-transforming protein 1 (Homo sapiens); test: Inhibition of Shc Src homology 2 domain binding to cMet expressed in human B5/589 cells at 10 uM; assay type: cell-based
Procedure, shortened: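 B5/589 human mammary epithelial cells serum-starved 48 h, then exposed 1 h to peptide (10 μM) or none. HGF stimulation at 50 ng/mL for 20 min, then lysis in cold detergent buffer (pH 7.4). c-Met captured with biotinylated antibody on streptavidin resin; co-precipitated Shc and recovered c-Met detected by SDS-PAGE and immunoblot with chemiluminescence.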

[3] = molecular target: T2, SHC-transforming protein 1 (Homo sapiens, UniProt P29353); test: as §1; procedure, shortened: as §2
T2 sequence (P29353 whole entry): T1 sequence (whole entry)

Activity [2] | Compound | Activity [1] | also measured
 | CC(C)C[C@H](NC(=O)CNC(=O)[C@H](CCC(N)=O)NC(=O)[C@H](Cc1ccc(OP(=O)(O)O)cc1)NC(=O)[C@H](CC(C)C)NC(=O)CNC(=O)c1cc(N=C=S)ccc1-c1c2ccc(=O)cc-2oc2cc(O)ccc12)C(=O)N[C@@H](CO)C(N)=O (HELM PEPTIDE1{[O=C(c1cc(N=C=S)ccc1-c1c2ccc(=O)cc-2oc2cc(O)ccc12)[*:2]].G.L.[O=C([C@H](Cc1ccc(OP(=O)(O)O)cc1)N[*:1])[*:2]].Q.G.L.S.[am]}$$$$V2.0) | inactive | 
Active | CC[C@H](C)[C@H](NC(=O)[C@H](CCCCN)NC(=O)[C@@H](NC(=O)[C@H](CCC(N)=O)NC(=O)[C@H](CCCNC(=N)N)NC(C)=O)[C@@H](C)CC)C(=O)N[C@@H](Cc1c[nH]c2ccccc12)C(=O)N[C@@H](Cc1ccccc1)C(=O)N[C@@H](CCC(N)=O)C(=O)N[C@@H](CC(N)=O)C(=O)N[C@@H](CCCNC(=N)N)C(=O)N[C@@H](CCCNC(=N)N)C(=O)N[C@@H](CCSC)C(=O)N[C@@H](CCCCN)C(=O)N[C@@H](Cc1c[nH]c2ccccc12)C(=O)N[C@@H](CCCCN)C(=O)N[C@@H](CCCCN)C(=O)NCCOCCOCCOCCNC(=O)[C@H](CO)NC(=O)[C@H](CC(C)C)NC(=O)CNC(=O)[C@H](CCC(N)=O)NC(=O)[C@H](Cc1ccc(OP(=O)(O)O)cc1)NC(=O)CCCCNC(=O)c1cc(N=C=S)ccc1-c1c2ccc(=O)cc-2oc2cc(O)ccc12 |  | 
Active | CC(=O)N[C@@H](CCCNC(=N)N)C(=O)N[C@@H](CCCNC(=N)N)C(=O)N[C@@H](CCCNC(=N)N)C(=O)N[C@@H](CCCNC(=N)N)C(=O)N[C@@H](CCCNC(=N)N)C(=O)N[C@@H](CCCNC(=N)N)C(=O)N[C@@H](CCCNC(=N)N)C(=O)N[C@@H](CCCNC(=N)N)C(=O)NCCOCCOCCOCCNC(=O)[C@H](CO)NC(=O)[C@H](CC(C)C)NC(=O)CNC(=O)[C@H](CCC(N)=O)NC(=O)[C@H](Cc1ccc(OP(=O)(O)O)cc1)NC(=O)CCCCNC(=O)c1cc(N=C=S)ccc1-c1c2ccc(=O)cc-2oc2cc(O)ccc12 |  | 
 | CC(C)C[C@H](NC(=O)CNC(=O)[C@H](CCC(N)=O)NC(=O)[C@H](Cc1ccc(OP(=O)(O)O)cc1)NC(=O)CCNC(=O)c1cc(N=C=S)ccc1-c1c2ccc(=O)cc-2oc2cc(O)ccc12)C(=O)N[C@@H](CO)C(N)=O (HELM PEPTIDE1{[O=C(c1cc(N=C=S)ccc1-c1c2ccc(=O)cc-2oc2cc(O)ccc12)[*:2]].[bAla].[O=C([C@H](Cc1ccc(OP(=O)(O)O)cc1)N[*:1])[*:2]].Q.G.L.S.[am]}$$$$V2.0) |  | Kd [3]: 1.09 µM
 | CC(C)C[C@H](NC(=O)CNC(=O)[C@H](CCC(N)=O)NC(=O)[C@H](Cc1ccc(OP(=O)(O)O)cc1)NC(=O)CNC(=O)c1cc(N=C=S)ccc1-c1c2ccc(=O)cc-2oc2cc(O)ccc12)C(=O)N[C@@H](CO)C(N)=O (HELM PEPTIDE1{[O=C(c1cc(N=C=S)ccc1-c1c2ccc(=O)cc-2oc2cc(O)ccc12)[*:2]].G.[O=C([C@H](Cc1ccc(OP(=O)(O)O)cc1)N[*:1])[*:2]].Q.G.L.S.[am]}$$$$V2.0) | inactive | 
